# Laboratory results from ChEMBL document CHEMBL3804768, “Structure-Activity Relationship Studies of Mitogen Activated Protein Kinase Interacting Kinase (MNK) 1 and 2 and BCR-ABL1 Inhibitors Targeting Chronic Myeloid Leukemic Cells” (J Med Chem, 2016).
# Activity calls are given as the source filed them. The calls are words filed in the database; no cut-off is given here.
# How the values were obtained:
# [1] = tested on: Mus musculus; assay: In vivo inhibition of MNK1/MNK2 in NOD-SCID mouse tumor xenografted with human K562 cells over expressing eIF4E assessed as inhibition of eIF4E phosphorylation at Ser209 at 50 mg/kg, po qd adminstered through oral gavage measured 4 hrs post dose by AlphaScreen SureFire assay; assay type: functional, organism-based
# Outline: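 Tumors were excised after the final day-14 oral dose (50 mg/kg) and flash frozen, then homogenized in SureFire lysis buffer with protease and phosphatase inhibitors. Lysate protein was normalized to 0.5 mg/mL by A280. Phospho-eIF4E Ser209 was read by AlphaScreen SureFire with 2 h acceptor and 2 h donor incubations at room temperature. Inhibition was calculated against the 0 h control signal.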
# [2] = molecular target: Platelet-derived growth factor receptor beta (Homo sapiens, UniProt P09619); assay: Inhibition of human recombinant PDGFRbeta expressed in sf21 cells using Poly(Glu:Tyr) as substrate in presence of [gamma32P]ATP
# [3] = Antiproliferative activity against human KCL22 cells after 48 hrs by Cell-Titer-Glo luminescent cell viability assay; assay type: functional; conditions: KCL-22, 48 h
# [4] = molecular target: T1, Platelet-derived growth factor receptor alpha (Homo sapiens, UniProt P16234); assay: Inhibition of human recombinant PDGFRalpha expressed in sf21 cells at 1 uM using Poly(Glu:Tyr) as substrate in presence of [gamma32P]ATP
# [5] = molecular target: Fibroblast growth factor receptor 2 (Homo sapiens, UniProt P21802); assay: Inhibition of human recombinant FGFR2 expressed in sf21 cells at 1 uM using Poly(Glu:Tyr) as substrate in presence of [gamma32P]ATP
# [6] = molecular target: Proto-oncogene tyrosine-protein kinase receptor Ret (Homo sapiens, UniProt P07949); assay: Inhibition of human recombinant RET expressed in sf21 cells at 1 uM using Poly(Glu:Tyr) as substrate in presence of [gamma32P]ATP
# [7] = molecular target: T1, Platelet-derived growth factor receptor alpha; assay: Inhibition of human recombinant PDGFRalpha expressed in sf21 cells using Poly(Glu:Tyr) as substrate in presence of [gamma32P]ATP
# [8] = AUC in CD1 mouse at 50 mg/kg, po; assay type: ADME, organism-based; conditions: in vivo
# [9] = Antiproliferative activity against human JURL-MK1 cells after 48 hrs by Cell-Titer-Glo luminescent cell viability assay; assay type: functional; conditions: JURL-MK1, 48 h
# [10] = molecular target: Cytochrome P450 2D6 (Homo sapiens, UniProt P10635); assay: Inhibition of CYP2D6 (unknown origin); assay type: ADME
# [11] = molecular target: Vascular endothelial growth factor receptor 2 (Homo sapiens, UniProt P35968); assay: Inhibition of human recombinant VEGFR2 expressed in sf21 cells at 1 uM using Poly(Glu:Tyr) as substrate in presence of [gamma32P]ATP
# [12] = molecular target: Tyrosine-protein kinase ABL1 (Homo sapiens) (UniProt P00519); assay: Inhibition of ABL1 in human K562 cells over expressing eIF4E assessed as reduction in phosphorylation of Crkl at Tyr207 after 24 hrs by Western blot analysis; assay type: cell-based
# Outline: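 K562 eIF4E-overexpressing cells were treated at 100, 500 and 1000 nM for 24 h and lysed in RIPA buffer with SDS and protease/phosphatase inhibitors. Equal protein was resolved on 4-12% Bis-Tris gels and blotted to PVDF, with blocking in 5% BSA/PBST. The blot was probed overnight at 4 °C with a Bcr/Abl activity antibody cocktail for Crkl and phospho-Crkl Tyr207, and detected by ECL chemiluminescence.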
# [13] = Antiproliferative activity against human EM2 cells after 48 hrs by Cell-Titer-Glo luminescent cell viability assay; assay type: functional; conditions: EM-2, 48 h
# Outline: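 Cells seeded at 5000 per well in growth medium, exposed to serial doses from 0.003 μM to 50 μM for 48 h at 37 °C, 5% CO2. Viability was read by CellTiter-Glo luminescence and GI50 taken from the dose-response curve. Dose response was run in triplicate and the curve repeated twice. K562 eIF4E-overexpressing cells were cultured in RPMI with 10% FBS.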
# [14] = Oral bioavailability in CD1 mouse at 50 mg/kg; assay type: ADME, organism-based; conditions: in vivo
# [15] = molecular target: MAP kinase-interacting serine/threonine-protein kinase 1 (Homo sapiens, UniProt Q9BUB5); assay: Inhibition of N-terminal GST-tagged MNK1 kinase domain (37 to 341 residues) (unknown origin) expressed in Escherichia coli BL21(DE3) cells using JH3 peptide substrate preincubated for 10 mins followed by substrate addition measured after 60 mins by mobility shift assay
# [16] = molecular target: Receptor-type tyrosine-protein kinase FLT3 (Homo sapiens) (UniProt P36888); assay: Inhibition of human recombinant FLT3 expressed in sf21 cells at 1 uM using Poly(Glu:Tyr) as substrate in presence of [gamma32P]ATP
# [17] = molecular target: MAP kinase-interacting serine/threonine-protein kinase 2 (Homo sapiens, UniProt Q9HBH9); assay: Inhibition of N-terminal GST-tagged MNK2 kinase domain (72 to 385 residues) (unknown origin) expressed in Escherichia coli BL21(DE3) cells using JH3 peptide substrate preincubated for 10 mins followed by substrate addition measured after 60 mins by mobility shift assay
# T1 sequence (P16234 whole entry): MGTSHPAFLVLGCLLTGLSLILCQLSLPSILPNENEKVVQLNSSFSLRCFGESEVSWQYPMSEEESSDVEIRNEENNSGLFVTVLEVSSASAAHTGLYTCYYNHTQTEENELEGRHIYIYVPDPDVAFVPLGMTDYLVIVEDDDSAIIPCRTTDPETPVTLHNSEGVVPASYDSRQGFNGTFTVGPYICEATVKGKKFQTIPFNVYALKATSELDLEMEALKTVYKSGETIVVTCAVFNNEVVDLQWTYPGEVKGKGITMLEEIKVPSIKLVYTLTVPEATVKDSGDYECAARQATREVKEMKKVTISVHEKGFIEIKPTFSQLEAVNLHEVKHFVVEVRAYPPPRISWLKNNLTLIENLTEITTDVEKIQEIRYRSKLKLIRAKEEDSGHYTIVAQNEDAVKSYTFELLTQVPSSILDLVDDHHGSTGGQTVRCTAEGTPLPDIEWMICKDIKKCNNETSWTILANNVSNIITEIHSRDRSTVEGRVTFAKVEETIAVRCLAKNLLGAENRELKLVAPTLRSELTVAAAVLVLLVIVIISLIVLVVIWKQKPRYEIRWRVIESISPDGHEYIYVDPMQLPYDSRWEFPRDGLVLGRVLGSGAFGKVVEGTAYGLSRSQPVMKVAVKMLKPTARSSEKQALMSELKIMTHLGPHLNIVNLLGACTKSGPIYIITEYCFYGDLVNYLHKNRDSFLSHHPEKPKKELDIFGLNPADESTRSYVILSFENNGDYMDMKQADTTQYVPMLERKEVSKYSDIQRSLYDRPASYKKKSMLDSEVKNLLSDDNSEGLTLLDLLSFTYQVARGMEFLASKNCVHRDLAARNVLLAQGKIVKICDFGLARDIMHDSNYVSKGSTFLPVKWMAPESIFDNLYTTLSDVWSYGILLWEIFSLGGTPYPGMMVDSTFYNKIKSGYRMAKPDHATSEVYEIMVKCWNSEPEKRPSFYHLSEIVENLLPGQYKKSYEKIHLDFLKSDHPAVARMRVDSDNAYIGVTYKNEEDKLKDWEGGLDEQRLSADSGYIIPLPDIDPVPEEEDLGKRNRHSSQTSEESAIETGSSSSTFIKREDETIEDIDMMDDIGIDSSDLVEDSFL
# Sequence of Vascular endothelial growth factor receptor 2 (P35968 whole entry): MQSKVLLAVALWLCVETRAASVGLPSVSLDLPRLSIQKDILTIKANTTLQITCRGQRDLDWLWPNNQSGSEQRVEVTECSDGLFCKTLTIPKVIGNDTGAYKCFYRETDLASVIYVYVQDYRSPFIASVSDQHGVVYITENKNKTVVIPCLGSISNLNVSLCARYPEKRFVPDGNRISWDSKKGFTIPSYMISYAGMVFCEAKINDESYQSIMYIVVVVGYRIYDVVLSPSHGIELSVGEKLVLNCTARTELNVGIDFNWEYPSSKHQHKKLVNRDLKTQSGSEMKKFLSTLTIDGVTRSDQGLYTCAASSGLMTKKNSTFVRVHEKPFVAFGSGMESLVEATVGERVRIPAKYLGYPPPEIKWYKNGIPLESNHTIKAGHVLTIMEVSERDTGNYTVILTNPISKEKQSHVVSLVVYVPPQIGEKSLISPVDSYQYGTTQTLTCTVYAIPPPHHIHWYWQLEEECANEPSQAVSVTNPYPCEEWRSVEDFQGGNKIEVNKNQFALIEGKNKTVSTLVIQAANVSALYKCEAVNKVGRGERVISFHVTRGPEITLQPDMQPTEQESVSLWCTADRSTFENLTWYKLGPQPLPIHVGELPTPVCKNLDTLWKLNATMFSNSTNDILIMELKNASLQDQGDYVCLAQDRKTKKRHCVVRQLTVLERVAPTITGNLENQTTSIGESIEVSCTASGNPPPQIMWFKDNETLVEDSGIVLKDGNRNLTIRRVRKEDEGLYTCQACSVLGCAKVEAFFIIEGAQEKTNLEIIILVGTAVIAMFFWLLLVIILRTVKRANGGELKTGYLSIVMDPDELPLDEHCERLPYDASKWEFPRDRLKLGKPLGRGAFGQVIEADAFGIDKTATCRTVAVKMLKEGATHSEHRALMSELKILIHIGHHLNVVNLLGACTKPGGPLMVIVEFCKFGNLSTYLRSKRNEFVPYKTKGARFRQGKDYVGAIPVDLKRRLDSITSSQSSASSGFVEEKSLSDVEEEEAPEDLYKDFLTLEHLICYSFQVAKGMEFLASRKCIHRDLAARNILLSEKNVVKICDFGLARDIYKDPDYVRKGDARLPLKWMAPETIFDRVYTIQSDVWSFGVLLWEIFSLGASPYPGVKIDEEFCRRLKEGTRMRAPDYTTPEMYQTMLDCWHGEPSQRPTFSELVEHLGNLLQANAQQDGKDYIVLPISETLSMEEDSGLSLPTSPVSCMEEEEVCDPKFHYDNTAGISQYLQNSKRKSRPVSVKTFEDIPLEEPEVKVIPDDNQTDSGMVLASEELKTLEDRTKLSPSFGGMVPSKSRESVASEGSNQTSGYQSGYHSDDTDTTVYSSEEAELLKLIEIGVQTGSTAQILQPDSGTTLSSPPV
# Sequence of Tyrosine-protein kinase ABL1 (Homo sapiens) (P00519 whole entry): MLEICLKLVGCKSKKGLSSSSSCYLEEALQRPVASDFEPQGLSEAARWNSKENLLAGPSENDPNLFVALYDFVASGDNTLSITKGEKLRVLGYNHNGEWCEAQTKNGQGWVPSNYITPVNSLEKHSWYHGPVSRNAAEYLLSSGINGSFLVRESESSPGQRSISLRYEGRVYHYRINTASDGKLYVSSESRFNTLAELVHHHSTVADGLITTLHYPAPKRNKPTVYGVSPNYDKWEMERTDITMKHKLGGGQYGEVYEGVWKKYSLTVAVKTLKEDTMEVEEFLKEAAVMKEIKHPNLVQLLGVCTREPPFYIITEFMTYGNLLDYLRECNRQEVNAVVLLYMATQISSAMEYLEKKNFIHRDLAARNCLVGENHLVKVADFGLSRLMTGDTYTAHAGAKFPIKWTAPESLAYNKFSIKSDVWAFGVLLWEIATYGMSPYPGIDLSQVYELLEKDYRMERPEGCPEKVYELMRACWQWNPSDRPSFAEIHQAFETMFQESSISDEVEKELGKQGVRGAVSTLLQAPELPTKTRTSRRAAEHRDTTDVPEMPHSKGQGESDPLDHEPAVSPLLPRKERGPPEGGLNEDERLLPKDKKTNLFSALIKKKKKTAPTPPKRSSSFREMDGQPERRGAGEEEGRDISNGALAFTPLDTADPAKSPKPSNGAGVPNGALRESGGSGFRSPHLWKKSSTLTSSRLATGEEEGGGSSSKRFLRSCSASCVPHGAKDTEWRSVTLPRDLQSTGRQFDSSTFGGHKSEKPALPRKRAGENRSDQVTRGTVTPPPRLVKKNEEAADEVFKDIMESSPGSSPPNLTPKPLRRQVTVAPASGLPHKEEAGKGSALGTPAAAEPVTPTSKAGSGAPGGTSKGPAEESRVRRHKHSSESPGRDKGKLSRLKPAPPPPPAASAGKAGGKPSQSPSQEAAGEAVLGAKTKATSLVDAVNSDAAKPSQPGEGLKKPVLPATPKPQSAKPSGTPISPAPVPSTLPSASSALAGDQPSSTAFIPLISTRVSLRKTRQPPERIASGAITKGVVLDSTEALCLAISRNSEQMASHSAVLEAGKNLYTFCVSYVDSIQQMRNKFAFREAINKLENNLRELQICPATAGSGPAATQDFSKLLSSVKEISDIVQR
# Sequence of Fibroblast growth factor receptor 2 (P21802 22-821 limits assumed): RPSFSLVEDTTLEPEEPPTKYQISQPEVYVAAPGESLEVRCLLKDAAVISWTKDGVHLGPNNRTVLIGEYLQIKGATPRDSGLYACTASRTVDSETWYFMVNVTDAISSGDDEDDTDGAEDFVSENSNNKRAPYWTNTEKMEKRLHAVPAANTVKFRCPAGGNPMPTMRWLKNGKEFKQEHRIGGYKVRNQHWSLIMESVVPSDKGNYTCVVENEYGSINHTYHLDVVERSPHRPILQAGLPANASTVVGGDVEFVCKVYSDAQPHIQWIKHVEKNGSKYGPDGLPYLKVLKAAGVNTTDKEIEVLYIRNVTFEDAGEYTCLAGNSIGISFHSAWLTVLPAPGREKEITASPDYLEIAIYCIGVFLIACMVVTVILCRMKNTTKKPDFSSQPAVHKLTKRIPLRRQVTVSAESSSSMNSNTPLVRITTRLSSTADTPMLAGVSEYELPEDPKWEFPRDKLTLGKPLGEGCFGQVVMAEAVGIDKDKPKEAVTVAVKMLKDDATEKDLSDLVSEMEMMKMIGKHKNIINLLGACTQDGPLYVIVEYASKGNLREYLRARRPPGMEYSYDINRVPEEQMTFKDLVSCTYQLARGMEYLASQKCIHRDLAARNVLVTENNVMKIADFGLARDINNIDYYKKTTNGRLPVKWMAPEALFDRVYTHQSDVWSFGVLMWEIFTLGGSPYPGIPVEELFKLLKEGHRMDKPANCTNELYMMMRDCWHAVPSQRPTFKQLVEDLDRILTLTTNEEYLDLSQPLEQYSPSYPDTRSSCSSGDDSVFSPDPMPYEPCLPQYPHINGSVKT
# Sequence of Cytochrome P450 2D6 (P10635 whole entry): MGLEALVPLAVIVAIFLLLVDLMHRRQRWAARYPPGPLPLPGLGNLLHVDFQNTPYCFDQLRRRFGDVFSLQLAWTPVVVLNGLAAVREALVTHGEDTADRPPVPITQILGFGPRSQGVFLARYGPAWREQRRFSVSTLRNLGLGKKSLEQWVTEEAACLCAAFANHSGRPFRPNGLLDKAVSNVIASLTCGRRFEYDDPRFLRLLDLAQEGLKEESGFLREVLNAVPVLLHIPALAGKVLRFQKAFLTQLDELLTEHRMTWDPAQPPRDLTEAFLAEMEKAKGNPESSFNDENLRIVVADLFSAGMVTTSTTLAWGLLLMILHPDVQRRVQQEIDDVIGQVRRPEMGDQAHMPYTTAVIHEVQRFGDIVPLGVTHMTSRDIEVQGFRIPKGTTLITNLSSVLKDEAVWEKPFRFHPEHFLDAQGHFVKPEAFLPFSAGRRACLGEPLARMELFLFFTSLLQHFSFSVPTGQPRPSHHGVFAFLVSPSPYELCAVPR
SMILES,inhibition [1],IC50 [2],GI50 [3],inhibition [4],inhibition [5],inhibition [6],IC50 [7],AUC [8],GI50 [9],IC50 [10],inhibition [11],inhibition [12],GI50 [13],bioavailability [14],IC50 [15],inhibition [16],IC50 [17]
CN1CCN(Cc2ccc(NC(=O)CNc3ccc(-c4ccc(NC(=O)C5CC5)nc4)cc3F)cc2C(F)(F)F)CC1,Active,1050 nM,13 nM,> 99%,> 99%,> 99%,1280 nM,5130 ng·h/mL,1 nM,> 30000 nM,> 99%,Dose-dependent effect,1 nM,31%,200 nM,> 99%,10 nM
CCN1CCN(Cc2ccc(NC(=O)CNc3ccc(-c4ccc(NC(=O)C5CC5)nc4)cc3)cc2C(F)(F)F)CC1,Active,1080 nM,50 nM,> 99%,> 99%,> 99%,672 nM,14300 ng·h/mL,30 nM,> 30000 nM,> 99%,Dose-dependent effect,15 nM,80%,2520 nM,> 99%,16 nM
